Sampled rows, rich in hits. Any-hit rate of the full collection: about 0.58%.
OXTR ag = human OXTR agonists, primary screen, fluorescence, CHO-OTR cells, Fluo-8 calcium; Oxytocin receptor (Homo sapiens), P30559; Fluo-8 calcium fluorescence; normalized: DMSO 0%, oxytocin 100%; activation, % at 3 µM; actives 0.32% (n = 320,000);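 active = activation above the mean of all tested compounds plus 3 SD, cutoff set per screening run, cut at about 20% in these data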;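 note: peak over basal fluorescence ratio from a 100 s FLIPR kinetic read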
OXTR potentiate = human OXTR potentiators, primary screen, fluorescence, CHO-OTR cells, Fluo-8 calcium. Fluo-8 calcium fluorescence, potentiator mode; 0% = oxytocin EC15, 100% = EC100. activation, % at 3 µM. actives 0.061% (n = 320,000). AID 2445, 2010;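 active = activation above that plate's cutoff, the mean activation of tested compounds plus 3 SD, cut at about 6.6% in these data, passing the limit was not always enough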;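 note: 100% uses oxytocin at 75 nM as the full agonist control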
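test system = CHO-OTR cells, human receptor | compound = single-point 3.0 µM | schedule = 6 min compound pre-incubation at room temperature, 100 s kinetic read | signal = Fluo-8 no-wash calcium dye fluorescence, excitation 470-495 nm, emission 515-575 nm | repeats = single well per compound, singlicate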
TRPN1 ag = zebrafish TRPN1 channel agonists, primary screen, cell-based, HEK293, calcium fluorescence; HEK293 zebrafish TRPN1-YFP, Fluo-8 calcium fluorescence; 100% = response to 87 µM carbachol; transient receptor potential cation channel N1 (TRPN1/NompC), Danio rerio; AID 1424, 2008; activation, % at 3 µM; actives 0.18% (n = 220,000);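 active = activation above its plate's cutoff, the mean activation of test wells on that plate plus 3 SD, cut at about 19% in these data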;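 note: 0% = DMSO alone and 100% = 87 µM carbachol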
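Material – zebrafish TRPN1-YFP in HEK293 cells · Doses – 3 µM single point · Schedule – dye 1 h 37 °C plus 30 min RT · Signal – Fluo-8 calcium fluorescence, excitation 470-495 nm, emission 515-575 nm · Read-out – % activation versus carbachol response · Control set – carbachol high, DMSO low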
V1R ag counter = agonists of human V1a receptor, primary screen, counter-screen for OXTR agonist project, fluorescence, CHO-V1R cells | actives 0.25% (n = 320,000) | activation, % at 3 µM | Fluo-8 calcium fluorescence, agonist mode; 0% DMSO, 100% 3 nM vasopressin | Vasopressin V1a receptor (Homo sapiens), P37288;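 active = activation above the mean activation of all tested compounds plus 3 SD, per screening run, cut at about 20% in these data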;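 note: signal is peak over basal fluorescence ratio across a 100 second FLIPR read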
Target sequence (P37288 whole entry, looked up): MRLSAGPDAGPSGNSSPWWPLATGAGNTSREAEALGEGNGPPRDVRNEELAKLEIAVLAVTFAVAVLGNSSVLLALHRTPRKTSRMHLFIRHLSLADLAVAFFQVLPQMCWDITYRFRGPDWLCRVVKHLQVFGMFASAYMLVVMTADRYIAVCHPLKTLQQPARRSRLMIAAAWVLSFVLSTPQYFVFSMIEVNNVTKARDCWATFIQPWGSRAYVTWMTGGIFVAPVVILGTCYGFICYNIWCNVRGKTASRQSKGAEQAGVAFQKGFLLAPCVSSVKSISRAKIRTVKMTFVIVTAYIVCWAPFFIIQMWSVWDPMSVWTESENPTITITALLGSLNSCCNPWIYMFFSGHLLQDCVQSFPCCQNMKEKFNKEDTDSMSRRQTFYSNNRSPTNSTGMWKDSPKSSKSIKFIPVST
TRPML3 ag = human TRPML3 channel agonists, primary screen, cell-based, HEK293 TRPML3-YFP, Fluo-8 calcium fluorescence, 3 µM; activation, % at 3 µM; 100% = the carbachol control signal; actives 0.29% (n = 220,000); AID 1448, 2008;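 active = activation above its plate's cutoff, the mean activation of the plate's test wells plus 3 SD, cut at about 12% in these data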;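 note: 0% = DMSO only wells and 100% = carbachol wells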
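Test system – HEK293 line with stable expression of human TRPML3-YFP channel · Control set – carbachol 87 µM final as high control (100%), DMSO as low control (0%) · Signal – Fluo-8 calcium dye fluorescence, ex 470-495, em 515-575 nm · Incubation – 1-h 37 °C dye load, 5-s basal, 120-s post-compound reads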
V1aR agonist cf = V1a receptor agonists, calcium signal, confirmation, Fluo-8 calcium fluorescence, CHO-V1R cells. AID 434964, 2010. activation, % at 3 µM. agonist. actives 20% (n = 180). shares compounds with V1R ag counter;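 active = average activation exceeds primary screen hit cutoff, cut at about 21% in these data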;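 note: peak over basal fluorescence ratio during a 100 s FLIPR read; 0% = DMSO only wells and 100% = 3 nM vasopressin wells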
OXTR counter = human OXTR agonists, counter-screen for V1R agonist project, fluorescence, CHO-OTR cells, triplicate; shares compounds with V1R ag counter; Fluo-8 calcium fluorescence; activation, % at 3 µM; AID 434969, 2010; actives 10% (n = 180);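 active = mean activation over three repeats above the cutoff from the earlier oxytocin receptor agonist screen, cut at about 20% in these data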;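 note: peak over minimum fluorescence ratio within a 100 second FLIPR read; 0% = DMSO only wells and 100% = oxytocin high control wells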
Starred values were filed as active, the others as inactive; · = not tested or not shown.

SMILES	OXTR ag	OXTR potentiate	TRPN1 ag	V1R ag counter	TRPML3 ag	V1aR agonist cf	OXTR counter
CC(C)C(C(=O)Nc1ccncc1)c1ccc(Cl)cc1 (stereo not drawn)	14	-12	·	27*	·	12	16
COc1cccc(N2CCN(c3ccc(S(=O)(=O)N4CCN(C)CC4)cc3[N+](=O)[O-])CC2)c1	15	-8	·	21*	·	7	6
Cc1ccc(SC/C(O)=C(\C#N)c2nc3ccccc3s2)cc1	11	-30	1	8	1	·	·
COc1cccc(-c2c(C(=O)N/N=C/c3ccsc3)nnn2-c2nonc2N)c1	8	-8	·	25*	·	17	5
Nc1c(C(=O)NCc2ccc3c(c2)OCO3)nnn1Cc1ccc(Br)cc1	16	-9	15	37*	8	15	23*

Bioassay records deposited in PubChem by The Scripps Research Institute Molecular Screening Center.
